# ATG4B inh = ATG4B (human) cysteine protease inhibition | Q9Y4P1 | ATG4B cleavage of LC3-PLA2, NBD-HPC fluorescence, 1 h | inhibition, % at 8.33 µM | hit rate 0.51% among 340,000 | AID 504462; in the data active = inhibition above about 40%
# Target sequence (Q9Y4P1 whole entry, looked up): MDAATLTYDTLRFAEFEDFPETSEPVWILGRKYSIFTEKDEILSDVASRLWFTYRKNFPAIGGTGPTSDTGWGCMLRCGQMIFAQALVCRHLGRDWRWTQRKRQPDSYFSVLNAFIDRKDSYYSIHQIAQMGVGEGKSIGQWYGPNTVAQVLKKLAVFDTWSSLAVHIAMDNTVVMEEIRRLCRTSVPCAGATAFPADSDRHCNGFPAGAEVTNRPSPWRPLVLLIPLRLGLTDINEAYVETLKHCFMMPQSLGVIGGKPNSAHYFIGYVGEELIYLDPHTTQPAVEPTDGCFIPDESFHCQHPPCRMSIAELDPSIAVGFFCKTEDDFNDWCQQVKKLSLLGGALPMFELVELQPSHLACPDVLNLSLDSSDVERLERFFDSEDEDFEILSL
# SMARCA2 activ = SMARCA2 function activation, primary screen. MG213 cells, MMTV-luciferase reporter, dexamethasone, overnight. activation, % at 9.1 µM. hit rate 1% among 370,000. AID 652017; in the data active = activation above about 7.8%;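 note: 0% = vehicle wells and 100% = reference activator wells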
# MPTP block = blocks calcium-induced mitochondrial swelling. isolated mouse mitochondria, Ca2+ swelling absorbance, 30 min. inhibition, % at 10 µM. hit rate 1.4% among 360,000;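 active = inhibition of 50% or more, scaled per plate between neutral and stimulator controls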;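 note: 0% = DMSO wells given calcium and 100% = 1 mM EGTA wells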
# MC4R ag barr = activates human MC4R beta-arrestin recruitment; P32245; U2OS MC4R beta-arrestin complementation, luminescence; percent of melanotan II response, DMSO zero; activation, % at 8.9 µM; hit rate 0.98% among 360,000; AID 540308;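 active = activation above a per-plate cutoff, the mean activation of sample wells on that plate plus 3 SD, cut at about 8% in these data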
# MC4R antag cAMP = antagonists of human melanocortin 4 receptor (MC4R) | P32245 | inhibition, % at 6.5 µM | hit rate 0.48% among 360,000 | MC4R-expressing cells, MTII-stimulated cAMP, LANCE TR-FRET;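 active = inhibition above its plate's cutoff, the mean of tested wells on that plate plus 3 SD, cut at about 29% in these data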;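 note: 0% = Melanotan II alone and 100% = Melanotan II plus saturating MCL0020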
#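 System: U2OS-MC4R stable cell line; Technique: Eu-cAMP/anti-cAMP TR-FRET, emission 671 nm; Repeats: single well per compound; Also added: Melanotan II; Dosing: one concentration, 6.5 µM nominal; Schedule: 30-min compound, 1-h challenge, 1-h detection, room temperature.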
# MPTP counter = membrane potential counter-screen of mitochondrial pore inhibitors. shares compounds with MPTP block. hit rate 78% among 5,000. isolated mitochondria, Rhodamine 123 fluorescence. inhibition, % at 10 µM; in the data active = inhibition above about 22%;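 note: 0% = DMSO vehicle and 100% = positive control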
# MPTP swell DR = dose response confirmation of mitochondrial permeability transition pore inhibitors | shares compounds with MPTP block | isolated mitochondria swelling, absorbance | IC50, µM | hit rate 58% among 780; in the data active = IC50 below about 20 µM
# MPTP cs DR = active in counter-screen for permeability transition pore inhibitors; shares compounds with MPTP block; isolated mitochondria counterscreen, fluorescence read-out; IC50, µM; hit rate 49% among 780; in the data active = IC50 below about 80 µM
# Active calls of the source: *; i = inactive; nt = no result shown; ! = repeats disagree. The list is not random: actives were taken first. Their share in the collection is about 4.1%.
SMILES,ATG4B inh,SMARCA2 activ,MPTP block,MC4R ag barr,MC4R antag cAMP,MPTP counter,others
CC(=O)Nc1ccc(OS(=O)(=O)c2c(C)cc(C)cc2C)cc1,3,-2,5,1,1,nt,
O=C(Nc1ccccc1C(=O)N1CCCCCC1)c1ccc(Cl)cc1,-6,0,0,-2,19,nt,
S=C(Nc1ccc(Br)cc1)N1CCn2cccc2C1c1cccnc1 (stereo unspecified),-6,-3,97*,-1,9,92*,
Cc1ccc(S(=O)(=O)c2nc(Nc3ccccc3)sc2Cl)cc1,5,-4,85*,5,-3,85*,
CCOc1ccc(C(=O)Nc2ccc(N3CCN(C)CC3)cc2)cc1Br,3,7,60*,-1,-9,-15,MPTP swell DR=18*;MPTP cs DR=>80
O=C1NC(c2ccccc2)=C(c2ccc3ccccc3n2)C(c2ccccc2)N1 (stereo unspecified),-8,-1,2,-2,20,nt,
COc1ccc(NC(=O)COC(=O)Cn2cnc3ccccc32)cc1,-4,-1,0,1,1,nt,
C#CCCCN([C@H](C(=O)OC)C(C)C)S(=O)(=O)c1ccc(F)cc1Br,nt,-4,nt,nt,nt,nt,
O=C(CSc1nnc(-c2cccnc2)n1-c1ccccc1)Nc1ccc2c(c1)OCCO2,nt,1,nt,nt,nt,nt,
O=[N+]([O-])c1ccc(NC(=S)N2CCN(c3ccccc3)CC2)cc1,-2,1,72*,-4,0,84*,
Cc1ccc(S(=O)(=O)NC(=O)c2cc(C)n(-c3ccc(N(C)C)cc3)c2C)cc1,3,1,85*,-1,-1,91*,
CCSc1nnc(NC(=O)c2cccc(S(=O)(=O)N(C)c3ccc(C)cc3)c2)s1,-4,-2,72*,-1,3,73*,
Cn1nc(C(C)(C)C)cc1C(=O)NCc1ccc2c(c1)OCO2,3,-2,101*,2,0,105*,
NC(=O)c1ccc(NC(=O)COC(=O)c2c3c(nc4ccccc24)/C(=C\c2cccs2)CCC3)cc1,-21,1,4,-1,2,nt,
O=C(c1ccccc1)c1cnc(Nc2ccc(Cl)c(Cl)c2)s1,-8,-2,62*,-1,14,44*,
Cc1c(C(=O)N/N=C/c2ccccc2)[nH]c2ccc(Cl)cc12,9,1,87*,1,12,89*,
COc1ccc(CNCC(O)(c2ccc(F)cc2)c2ccc(F)cc2)cc1,14,-2,73*,1,0,16,MPTP swell DR=6.6*;MPTP cs DR=20*
Cc1nc(N2CCC(C)CC2)c2oc3ccccc3c2n1,30,-1,21,2,-7,nt,
O=C(CN1CCCc2ccccc21)NCc1ccc(Cl)cc1,nt,-6,nt,nt,nt,nt,
O=C(NN=Cc1ccccc1O)C(=O)Nc1ccc(F)cc1,nt,-6,nt,nt,nt,nt,
CN1CCN(c2ccc(NC(=S)NC(=O)c3cccc4c(Cl)cccc34)cc2)CC1,-4,2,91*,-2,-1,-8,
Cc1ccc(S(=O)(=O)Nc2nc3ccccc3nc2N2CCOCC2)cc1,-10,-3,-1,-1,13,nt,
COC(=O)c1cc2c(c3c4cc(OC)ccc4n(S(=O)(=O)c4ccc(F)cc4)c13)C(=O)N(C)C2,nt,-6,nt,nt,nt,nt,
CCOC(=O)c1sc2nc(CC(=O)OC)nc(N3CCN(c4ccc(OC)cc4)CC3)c2c1C,1,-1,2,-2,14,nt,
COc1ccc(CC(=O)Nc2cccc(SC)c2)cc1OC,-11,-5,54*,-1,-8,42*,
SMILES,ATG4B inh,SMARCA2 activ,MPTP block,MC4R ag barr,MC4R antag cAMP,MPTP counter,others
CCN(CCC(=O)Nc1ccc(Br)c(C)c1)Cc1ccccc1,9,0,80*,3,2,5,MPTP swell DR=i;MPTP cs DR=28*
CC/C(=N\Nc1ccc([N+](=O)[O-])cc1)c1ccccc1,1,nt,65*,0,10,63*,
Fc1ccc(NC(=S)NNc2ncc(C(F)(F)F)cc2Cl)c(F)c1,2,-8,94*,-7,27,94*,
COc1ccc2[nH]c3c(c2c1)CCN[C@]31C(=O)N(Cc2cn(Cc3ccccc3)nn2)c2ccc(F)cc21,nt,-3,nt,nt,nt,nt,
CNC[C@@H](C)NC[C@@H](Cc1ccccc1)NCCc1ccccc1,4,2,0,3,1,nt,
NS(=O)(=O)c1ccc(NC(=O)CSc2nnc(-c3cccs3)o2)cc1,nt,-4,nt,nt,nt,nt,
O=C(Nc1ccc(NC(=S)NC(=O)C(c2ccccc2)c2ccccc2)cc1)c1ccccc1,4,0,3,1,4,nt,
Cc1cc(C(F)(F)F)c(C#N)c(SCC(=O)Nc2nc3ccccc3s2)n1,-5,-7,63*,0,3,74*,
Cc1nc2ccc(NC(=O)c3ccc(Cl)c(S(=O)(=O)N(C)c4ccccc4)c3)cc2s1,-12,-6,74*,-2,18,69*,
COc1ccc(C(=O)CSc2nnc(-c3cccnc3)n2-c2ccc(C)cc2)cc1,nt,-3,nt,nt,nt,nt,
Cc1ccc(C)c(OCC(O)CN2CCC(Cc3ccccc3)CC2)c1 (stereo unspecified),-5,-2,78*,3,9,19,MPTP swell DR=6.8*;MPTP cs DR=13*
Cc1cccc(C2=CC(=O)CC(C)(C)C2=O)c1,nt,-1,nt,nt,nt,nt,
COC(=O)C1CN(Cc2cn(Cc3ccc(OC)cc3)nn2)CCS(=O)(=O)N1Cc1ccc(OC)cc1 (stereo unspecified),nt,3,nt,nt,nt,nt,
CCOC(=O)C1=C(C)N=c2s/c(=C/c3ccc(OCC(=O)O)cc3)c(=O)n2C1c1ccc(SC)cc1 (stereo unspecified),nt,nt,4,-2,22,nt,
Cc1cc(N/N=C/c2c(O)ccc3ccccc23)nc(-c2ccccc2O)n1,24,1,66*,1,0,52*,
CC1CCCN(c2nc3ccccc3nc2C(C#N)S(=O)(=O)c2ccccc2)C1 (stereo unspecified),-5,1,82*,3,8,83*,
CCc1noc(C)c1C(=O)N1CCN(CC(=O)OC)CC1,nt,-4,nt,nt,nt,nt,
O=[N+]([O-])c1ccc(Sc2n[nH]c(-c3ccc(Cl)cc3Cl)n2)nc1,-4,2,90*,0,-1,0,MPTP swell DR=20*;MPTP cs DR=5.8*
O=C(Nc1cc(-c2ccccc2)nn1C1CCCCC1)c1ccc(Cl)cc1,-8,0,64*,1,-2,97*,
Nn1c(SCC(=O)NC2CCCCC2)nnc1-c1n[nH]c2c1CCC2,nt,-3,nt,nt,nt,nt,
Nc1nonc1C(=O)NCCNCc1ccccc1OCc1ccccc1F,-8,-2,4,-2,3,nt,
